Results from different studies.
Target: D(3) dopamine receptor (DRD3, Homo sapiens, UniProt P35462)
Concentration: 10 µM

Structure (SMILES) | observed | mode | method | inhibition [%]
N#CN1CC[C@H](C(=O)Nc2nc3c(s2)CN(C(=O)CN=[N+]=[N-])CC3)C1 | ligand displacement |  |  | -2.14
COc1cccc(N2CCN(C3CC(=O)N(c4cccc(OC)c4)C3=O)CC2)c1 (stereo not shown) | enzyme activity | inhibitor |  | -37.6
CN([C@@H]1CCc2c(CC(=O)O)c3ccccc3n2C1)S(=O)(=O)c1ccc(F)cc1 | ligand displacement |  |  | -4.25
N#Cc1cc(Cn2c(N3CCCC3)nc3ccccc32)ccc1F | ligand displacement |  |  | 39.3
CCN(CC)c1ccc(C2Nc3ccc(C(=O)c4ccccc4)cc3NC3=C2C(=O)CC(C)(C)C3)cc1 (stereo not shown) | ligand displacement |  | radioligand | 12
CCCNc1nc2ccccc2n1Cc1ccc(Cl)cc1 | ligand displacement |  |  | 40.8
COc1ccc(-c2ccc(CNCC(O)c3ccccc3)o2)cc1Cl (stereo not shown) | enzyme activity | inhibitor |  | 12.1
O=C(c1ccc(F)cc1)N(Cc1ccccc1)C1CCCCC1 | cell-free assay |  |  | 8
CCN(Cc1ccccc1C(F)(F)F)C(=O)C1CCN(S(=O)(=O)c2ccc3[nH]ncc3c2)CC1 | ligand displacement |  | radioligand | 23
Nc1nonc1C(=O)NCCNCc1cccc(OCc2ccccc2F)c1 | enzyme activity | inhibitor |  | 4.3
